# KCNK3 inh = human KCNK3 channel inhibitors, primary screen, CHO cells, FluxOR thallium flux, B-score | Potassium channel subfamily K member 3 (Homo sapiens), O14649 | FluxOR fluorescence; hits give low values | B-score at 10 µM | actives 0.84% (n = 340,000);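 active means B-score under library mean minus 4 SD, starting fluorescence ratio at most library mean plus 5 SD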;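 further: more negative B-score means stronger inhibition of thallium flux through KCNK3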
# hERG protect = hERG rescue from dofetilide block, primary screen, cell-based, CHO-hERG, FluxOR thallium flux, dofetilide IC70. Voltage-gated inwardly rectifying potassium channel KCNH2 (Homo sapiens), Q12809. dofetilide IC70 present. activation (rescue from dofetilide block), less the hit threshold, % at 10 µM. actives 0.51% (n = 310,000). AID 1511, 2009;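 active means activation above the mean of controls blocked by dofetilide plus 5 SD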;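 further: thallium influx through hERG after potassium depolarization seen as dye fluorescence rise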
# Kir21 inh = inhibitors of mouse Kir2.1 inward-rectifier potassium channel | HEK293-Kir2.1, FluxOR thallium flux fluorescence; hits give low values | B-score at 10 µM | actives 0.85% (n = 310,000) | AID 1672, 2009;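 active means fluorescence ratio B-score at or below minus 3 SD of library scores, with starting-brightness B-score within 2 SD, cut at about -4.2 in these data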;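 further: channel flux triggered by added potassium and thallium sulfate stimulus; B-score of peak minus minimum fluorescence over baseline after thallium stimulus; more negative B-score means stronger Kir2.1 block with less thallium influx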
# Target sequence (P35561 whole entry, looked up): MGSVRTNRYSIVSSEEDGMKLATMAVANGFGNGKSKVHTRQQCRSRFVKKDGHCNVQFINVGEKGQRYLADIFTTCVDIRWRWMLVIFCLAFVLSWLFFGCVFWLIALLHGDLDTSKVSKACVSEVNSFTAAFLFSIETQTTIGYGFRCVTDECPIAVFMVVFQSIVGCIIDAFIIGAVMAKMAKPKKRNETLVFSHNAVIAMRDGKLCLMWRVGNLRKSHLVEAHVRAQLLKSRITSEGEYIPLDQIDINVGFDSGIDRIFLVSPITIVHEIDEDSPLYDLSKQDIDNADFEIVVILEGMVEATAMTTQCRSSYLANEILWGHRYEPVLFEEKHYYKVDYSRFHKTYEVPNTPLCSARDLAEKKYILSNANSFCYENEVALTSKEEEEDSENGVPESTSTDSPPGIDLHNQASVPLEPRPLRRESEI
# KCNQ1 pot = potentiators or activators of KCNQ1 channel, primary screen, cell-based, thallium flux, high-throughput. Potassium voltage-gated channel subfamily KQT member 1 (Homo sapiens), P51787. CHO-K1 KCNQ1, thallium flux FluxOR fluorescence; hits give high values. B-score at 10 µM. actives 0.35% (n = 310,000);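 active means fluorescence ratio B-score, a plate-corrected score, at least three library SD, with initial intensity B-score within 5 SD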
#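 Material: CHO-K1 cells stably expressing KCNQ1. Medium: assay buffer for compound exposure, DMSO matched across wells. Reagent: K+/Tl+ depolarizing stimulus. Compound dosing: single-concentration screen. Times: 37 °C overnight plating, 90-min dark dye load, 20-min compound pretreatment. Technique: FluxOR Tl+ flux fluorescence.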
# KCNK9 block = KCNK9 potassium channel inhibitors, primary screen, HEK293 cells, thallium flux; Potassium channel subfamily K member 9 (Homo sapiens), Q9NPC2; FluxOR thallium flux fluorescence; hits give low values; B-score at 10 µM; actives 1.2% (n = 310,000);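 active means ratio B-score over 3 SD below the library mean, with starting fluorescence within 5 SD of its mean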;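 further: negative B-score means less thallium flux so channel inhibition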
# KCNQ1 block = inhibitors of human KCNQ1 channel, primary screen, cell-based, thallium flux, high-throughput | Potassium voltage-gated channel subfamily KQT member 1 (Homo sapiens), P51787 | CHO-K1 KCNQ1, FluxOR thallium flux fluorescence; hits give high values | B-score at 10 µM | actives 1.3% (n = 310,000) | AID 2642, 2010;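 active means compounds whose thallium flux B-score, printed positive for inhibition, exceeds three library SD while starting fluorescence stays within three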;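 further: channel opened by potassium depolarization with thallium stimulus after 20 min compound exposure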
# KCNK9 inh conf = KCNK9 potassium channel inhibitors, confirmation, HEK293 cells, thallium flux, duplicate | inhibition, % at 10 µM | actives 43% (n = 4,900) | shares compounds with KCNK9 block | AID 492992, 2010 | FluxOR thallium flux fluorescence;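 active means thallium signal inhibited by more than 5 SD of the compound-free buffer control wells, on both duplicate plates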;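 further: 0% = assay buffer control wells without compound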
# Kir21 sel = mouse Kir2.1 channel inhibition, confirmation, selectivity assay for KCNK9 modulator project, cell-based, HEK293, thallium flux; shares compounds with KCNK9 block; actives 4% (n = 4,900); inhibition, % at 10 µM; Kir2.1 cells, FluxOR thallium flux fluorescence;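 active means thallium signal drop more than 5 SD beyond the mean of the no-compound control wells, seen in both duplicate plates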;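 further: signal is fluorescence rise after thallium addition divided by baseline fluorescence; plate controls were assay buffer only for no effect and full block by chlorpromazine control for full effect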
# HEK293 Tl ctr = thallium flux in non-induced HEK293 cells, confirmation, counter-screen for KCNK9 inhibitor project, cell-based, second counter screen, non-induced KCNK9-HEK293; shares compounds with KCNK9 block; FluxOR thallium flux; inhibition, % at 10 µM; actives 40% (n = 4,900); AID 492997, 2010;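 active means thallium signal drop beyond 5 SD of the untreated control mean, on both duplicate plates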;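 further: plate controls were buffer only IC0 wells for no effect and SID17386958 at its maximal inhibitory level for full effect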
# * = called active by the depositor; i = inactive; nt = no result given. Hits are enriched below; roughly 3.7% of the tested compounds scored in any of these assays.
SMILES,KCNK3 inh,hERG protect,Kir21 inh,KCNQ1 pot,KCNK9 block,KCNQ1 block,KCNK9 inh conf,Kir21 sel,HEK293 Tl ctr
CSc1cccc(NC(=O)C2CCN(S(=O)(=O)c3ccc4c(c3)NC(=O)CO4)CC2)c1,i,-7.8,0.27,i,i,i,nt,nt,nt
Cc1ccc(NC(=O)C(=O)NCCN2CCN(S(=O)(=O)c3ccccc3)CC2)cc1C,i,-5.3,0.74,i,i,i,nt,nt,nt
O=C(NC1CCN(S(=O)(=O)c2cccc(Cl)c2)CC1)C1CCCCC1,i,-4.2,-1.09,i,i,i,nt,nt,nt
CCOc1ccc(NC(=O)CCCN2C(=O)C(c3ccccc3)Oc3cccnc32)cc1 (stereo not drawn),i,-5.9,0.39,i,i,i,nt,nt,nt
COc1ccc(C(=O)/C=C/NCc2ccc(C)cc2)cc1,i,-7.1,1.01,i,i,i,i,i,i
O/N=C/c1cc(Br)ccc1OCc1ccc(F)cc1,i,-6.2,1.24,i,i,i,nt,nt,nt
O=C(c1ccco1)N(Cc1ccc([N+](=O)[O-])cc1)c1ccc(Cl)cc1,i,-12.3,1.1,i,i,i,nt,nt,nt
Cc1ccc(-c2nc(CSc3nc4ccccc4c(=O)n3C)cs2)cc1,i,-6.8,0.39,i,i,i,nt,nt,nt
Cc1ccc([N+](=O)[O-])cc1N=C(c1cccc(Br)c1)N1CCOCC1,-11.8*,-8.9,0.21,i,-20.4*,i,57.0%*,i,33.0%*
CCC(=O)Nc1ccccc1C(=O)OC(c1ccccc1)c1ccccc1,i,-12.3,-0.51,i,i,i,nt,nt,nt
OCCN1CCN(C2Cc3cc(Cl)ccc3Sc3ccc(Cl)cc32)CC1 (stereo not drawn) (tested in a mixture with another compound),i,-22.3,-2.05,i,-8.6*,7*,i,i,i
CCOC(=O)C1CCN(C(=O)CCCn2nc(C)c3c(C)n(-c4ccc(C)cc4)nc3c2=O)CC1,i,-4.7,-2.14,i,i,i,nt,nt,nt
O=C(NCc1nnc2c(C(F)(F)F)cc(Cl)cn12)c1ccco1,i,-5.9,-1.33,i,i,i,nt,nt,nt
COC(=O)c1c(NS(=O)(=O)c2ccc3ccccc3c2)sc2c1CCCC2,i,16.7*,0.67,33*,i,i,i,i,i
O=C(Nc1nc(-c2cc(Cl)sc2Cl)cs1)c1ccccc1,i,-7.1,0.93,i,-9.47*,i,33.5%*,i,i
c1ccc(-c2cn(-c3ccccc3)c3[n+]2CCCS3)cc1,i,-14.2,0.97,i,i,i,nt,nt,nt
CN1/C(=C\C(=S)NC(=O)c2cccc(Br)c2)C(C)(C)c2ccccc21,i,-4.0,0.99,i,i,i,nt,nt,nt
CCC(C)NC(=O)c1ccccc1NC(=O)c1ccc(CSc2ccc(C)cc2)cc1 (stereo not drawn),i,-12.9,-0.8,i,i,i,i,i,i
COc1ccc(N2C(=O)CSC23C(=O)N2c4c(cccc43)C(C)=CC2(C)C)cc1 (stereo not drawn),i,-11.7,1.23,i,-8.65*,i,i,i,46.0%*
CS(=O)(=O)c1ccc2nc(NC(=O)CCNC(=O)c3ccc(Cl)cc3)sc2c1,i,nt,nt,nt,nt,nt,nt,nt,nt

# High-throughput results from PubChem.
